Screening results (PubChem)
INS-1E GSIS act: primary screen for activators of insulin secretion dependent on glucose, INS-1E cells, GLuc reporter luminescence; INS-1E GLuc reporter insulin secretion, 2-3 h; activation, % at 16.6 µM; 370,000 tested, 0.61% active; AID 743287;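 active = lowest replicate activation of at least 40%, so every replicate reaches that level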
FN deposition inh: fibronectin deposition inhibition. AH1F fibroblasts, Alexa488-fibronectin deposition fluorescence, overnight. inhibition, % at 12.6 µM. 350,000 tested, 0.086% active;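 active = mean inhibition across replicates of 30% or more, regardless of how many single replicates reach that level; inconclusive = mean under 30% yet at least half of replicates reach 30%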
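Material: AH1F fibroblasts assembling fluorescent fibronectin matrix; amount: 10000 AH1F cells/well; medium: DMEM, 2% serum; reagent: Alexa488-fibronectin, 24 nM final in well; dosing: single compound dose, delivered by pin transfer; incubation: 1 h adhesion, overnight exposure; detection: fluorescence after three HBSS washes, excitation 485 nm, emission 525 nm; measure: fibronectin deposition inhibition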
Env fusion inh: inhibitors of HIV Env-mediated cell fusion. HeLa-JRFL Env/CEM21 cell fusion, luciferase. inhibition, % at 12.3 µM. 360,000 tested, 1.1% active. AID 651610;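 active = mean replicate inhibition score of at least 50 and every replicate individually at or above 50; inconclusive = only one of the two criteria met; inactive = mean below 50 and not all replicates reaching 50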
ERp5 inh: inhibitors of human ERp5. Q15084. 350,000 tested, 0.05% active. inhibition, % at 9.99 µM. ERp5 insulin aggregation, absorbance 650 nm, 90 min;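 active = mean replicate inhibition above about 25%, with every replicate also reaching it, limit read from the data, passing the limit was not always enough; inconclusive = only one of those two criteria met; inactive = neither criterion met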
PDI turbidity: blocks human protein disulfide isomerase activity; inhibition, % at 10 µM; P07237; 350,000 tested, 0.052% active; PDI insulin aggregation turbidity, A650, 90 min;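 active = mean inhibition across replicates of 30% or more, whatever share of single replicates reach that level; inconclusive = mean inhibition below 30% while every single replicate reaches 30%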
Target sequence (P07237 whole entry, looked up): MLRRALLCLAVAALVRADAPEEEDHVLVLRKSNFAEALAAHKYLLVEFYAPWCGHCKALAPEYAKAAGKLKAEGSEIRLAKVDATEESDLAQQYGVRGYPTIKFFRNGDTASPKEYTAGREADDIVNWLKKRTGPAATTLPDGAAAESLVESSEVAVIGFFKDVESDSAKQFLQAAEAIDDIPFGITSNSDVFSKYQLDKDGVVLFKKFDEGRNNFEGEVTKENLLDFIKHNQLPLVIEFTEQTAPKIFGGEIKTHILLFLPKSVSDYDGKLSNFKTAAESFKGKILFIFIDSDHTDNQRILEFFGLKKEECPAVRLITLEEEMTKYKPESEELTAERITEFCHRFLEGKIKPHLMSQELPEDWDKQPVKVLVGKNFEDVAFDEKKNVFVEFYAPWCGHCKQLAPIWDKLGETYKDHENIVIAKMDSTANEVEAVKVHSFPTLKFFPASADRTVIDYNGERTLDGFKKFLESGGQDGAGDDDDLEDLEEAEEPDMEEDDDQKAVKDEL
Large screens that a line does not name were inactive; [ ] = dose if it differs, or a comment. Shown are actives, neighbours in structure and some others; about 1.4% of the full set was active somewhere.

C[C@@H]1CN([C@@H](C)CO)C(=O)Cc2cc(NC(=O)Cn3cnnn3)ccc2O[C@H]1CN(C)C(=O)Nc1ccc(C(F)(F)F)cc1	none (no result: PDI turbidity)
OC[C@H]1[C@@H](c2ccccc2)C2(CN(Cc3nccs3)C2)N1CC1CCOCC1	none (no result: Env fusion inh, PDI turbidity)
Cc1ccc(-c2ccc3c(c2)O[C@@H](CN(C)Cc2ccncc2)[C@H](C)CN([C@H](C)CO)S3(=O)=O)cc1	Env fusion inh 90[16.7 µM] (no result: PDI turbidity)
O=C(CN1C(=O)NC2(CCCC2)C1=O)Nc1cc(C(F)(F)F)ccc1N1CCCCC1	ERp5 inh 34 (no result: FN deposition inh)
Cc1ccc(S(=O)(=O)N(C)C[C@@H]2OCCCC[C@@H](C)Oc3ccc(NC(=O)NC(C)C)cc3C(=O)N([C@@H](C)CO)C[C@@H]2C)cc1	none (no result: PDI turbidity)
COC(=O)c1sc2ccccc2c1NC(=O)c1cccs1	INS-1E GSIS act 58.3 (no result: FN deposition inh, Env fusion inh)
Cc1ccc(S(=O)(=O)Nc2ccc3c(c2)C(=O)N([C@H](C)CO)C[C@@H](C)[C@@H](CN(C)C(=O)Cc2ccccc2)OCCCC[C@H](C)O3)cc1	none (no result: PDI turbidity)
O=c1c(O[C@H]2O[C@@H](CO)[C@H](O)[C@@H](O)[C@@H]2O)c(-c2ccc(O)cc2)oc2cc(O)cc(O)c12	PDI turbidity 63
CO[C@@H]1CC[C@H]2CCOc3ccc(C#N)cc3C(=O)N(C)C[C@@H](OC)[C@@H](C)C(=O)N(C)C[C@@H]1O2	none (no result: INS-1E GSIS act, FN deposition inh, PDI turbidity)
CC(C)C[C@H](NC(=O)c1[nH]cnc1C(=O)N[C@@H](C)c1ccccc1)C(=O)OC(C)(C)C	INS-1E GSIS act 88.3
C/C=C/c1cnc2c(c1)C(=O)N([C@@H](C)CO)C[C@H](C)[C@@H](CN(C)Cc1ccncc1)O2	none (no result: FN deposition inh, PDI turbidity)
O=C(N[C@@H]1CC[C@@H](CCNS(=O)(=O)c2ccc(Cl)cc2)O[C@H]1CO)c1cccc(F)c1	none (no result: FN deposition inh, PDI turbidity)
CC(=O)N(C)C[C@H]1Oc2cc(C#Cc3ccncc3)ccc2S(=O)(=O)N([C@@H](C)CO)C[C@H]1C	none (no result: PDI turbidity)
CCCc1c(C)c2ccc(OCC(C)=O)cc2oc1=O	INS-1E GSIS act 51 (no result: FN deposition inh, Env fusion inh, ERp5 inh)
O=C(COC(=O)CNC(=O)c1ccc(Cl)cc1)Nc1ccc(Cl)cn1	none (no result: Env fusion inh)
O=C(Cn1nnc(-c2ccccc2)n1)N=Nc1c(O)[nH]c2ccccc12	INS-1E GSIS act 93 (no result: ERp5 inh)
CC(=O)c1ccc(Nc2cc(C)nc3ccccc23)cc1	none
O=C1c2oc3ccccc3c(=O)c2C(c2cccc(Br)c2)N1Cc1ccco1 (stereo not given)	Env fusion inh 55.3 (no result: ERp5 inh)
COc1ccc(/C=C/c2c(-c3ccc(OC)cc3)oc3ccccc23)cc1	Env fusion inh 55.6
O=C(/C=C/c1cccs1)N1CCC2(CC1)Oc1ccc(Cl)cc1C(=O)C21CC(c2cccnc2)=NO1 (stereo not given)	FN deposition inh 31
C=CS(=O)(=O)c1ccc(Oc2ccc(S(=O)(=O)C=C)cc2)cc1	INS-1E GSIS act 83, PDI turbidity inconclusive
COc1ccc(C(=O)/C(C#N)=N/Nc2ccccc2[N+](=O)[O-])cc1	INS-1E GSIS act 62
CCN1C(=O)N/C(=C/c2ccc(C)o2)C1=O	none
CN(C)C(=O)c1cccc(-c2cnc3c(NC=O)cc(-c4cccc(C(F)(F)F)c4)cn23)c1	Env fusion inh 56.0
CC(C)c1c(O)c2c(n(-c3ccccc3)c1=O)CCCC2	INS-1E GSIS act 60.5 (no result: ERp5 inh)
C[N+](C)(CCOc1ccccc1)Cc1ccccc1	none (no result: INS-1E GSIS act)
C=CCC[C@H](Cc1ccc(F)cc1)C(=O)OC[C@@H](NC(=O)[C@H](CC=C)CC(=O)NCCO)C(C)(C)C	Env fusion inh 90.1 (no result: INS-1E GSIS act)
OCC[C@H]1C[C@H](O)[C@@H](O)[C@@]2(OCc3ccccc32)O1	none
COc1ccccc1N1CCN(C(=O)c2noc(C)c2[N+](=O)[O-])CC1	INS-1E GSIS act 56.9
O=C(NCCN1CCN(C(=O)c2ccccc2Cl)CC1)C(=O)NCc1ccccc1	INS-1E GSIS act 160
C[C@@H]1CN([C@H](C)CO)S(=O)(=O)c2ccc(-c3ccncc3)cc2O[C@@H]1CN(C)Cc1ccc(Oc2ccccc2)cc1	Env fusion inh 59[16.7 µM] (no result: PDI turbidity)
C[C@]1(C(=O)NCc2cc(F)cc(C(F)(F)F)c2)C=C[C@@H](Cc2ccccc2)N1C(=O)c1ccccc1	Env fusion inh 56.2
C[C@@H]1CN([C@H](C)CO)C(=O)c2cc(C#CCN(C)C)cnc2O[C@H]1CN(C)Cc1ccccc1F	none (no result: PDI turbidity)
COCc1cn(CC[C@H]2CC[C@H](NC(=O)Nc3ccc(F)cc3)[C@@H](CO)O2)nn1	none (no result: FN deposition inh, PDI turbidity)
C/C=C/c1ccc(C2[C@@H]3CN(C(=O)Nc4ccccc4OC)C[C@H]2N3)cc1 (stereo not given in full)	none (no result: Env fusion inh, PDI turbidity)
CCc1nc2ccc(C(=O)N3CCN(C(=O)c4ccco4)CC3)cn2c1N(C)Cc1ccc(OC)cc1	Env fusion inh 72.3
COc1ccccc1N(C(C)=O)C1=C(Cl)C(=O)c2ccccc2C1=O	FN deposition inh 42 (no result: INS-1E GSIS act)
Cc1c(Cl)cccc1NC(=O)N1CCCN(c2nc(-c3ccccc3)ns2)CC1	Env fusion inh 55.1
Cc1ccc(S(=O)(=O)NCC[C@@H]2CC[C@@H](NC(=O)NC(C)C)[C@@H](CO)O2)cc1	none (no result: PDI turbidity)
Cc1ccc(OCC(O)Cn2c3ccccc3c3ccccc32)cc1 (stereo not given)	none (no result: ERp5 inh)
COc1cccc([C@@H](NC(=O)C(F)(F)F)[C@@H]2CCCC=C2c2ccccc2)c1	none (no result: PDI turbidity)
O=C(c1cccnc1)N1C[C@H]2[C@@H](c3ccccc31)[C@H](CO)N2CC1CCCC1	FN deposition inh 32.2 (no result: Env fusion inh, PDI turbidity)
C[C@@H]1CN([C@@H](C)CO)C(=O)Cc2cc(N(C)C)ccc2O[C@H]1CN(C)Cc1ccc(Cl)c(Cl)c1	none (no result: PDI turbidity)
CCCC(=O)Nc1ccc2c(c1)C(=O)N(C)C[C@@H](OC)[C@@H](C)CN(CC1CCCC1)[C@@H](C)CO2	none (no result: PDI turbidity)
O=C(CSc1nnc(-c2ccc(Br)cc2)o1)Nc1cccc(C(=O)O)c1	Env fusion inh 88.3 (no result: FN deposition inh)
CN(CC1CCCO1)S(=O)(=O)c1ccc(C(=O)Nc2nc3cc4c(cc3s2)OCO4)cc1 (stereo not given)	Env fusion inh 56.7 (no result: FN deposition inh, PDI turbidity)
Cc1cc(Cl)ccc1OCC(=O)N1CCCN(C(=O)COc2ccc(Cl)cc2C)CC1	Env fusion inh 115 (no result: ERp5 inh)
COc1ccc(NC(=O)Nc2ccc3c(c2)C(=O)N([C@H](C)CO)C[C@@H](C)[C@H](CN(C)Cc2ccc(-c4ccccc4)cc2)O3)cc1	none (no result: FN deposition inh, Env fusion inh, PDI turbidity)
O=c1c(O[C@@H]2O[C@H](CO)C(O)C2O)c(-c2ccc(O)c(O)c2)oc2cc(O)cc(O)c12 (stereo not given in full)	PDI turbidity 41 (no result: INS-1E GSIS act, FN deposition inh, Env fusion inh, ERp5 inh)
Cc1ccc(OCC(=O)Nc2ccccc2-c2ccccc2NC(=O)COc2ccc(C)cc2)cc1	Env fusion inh 91.1 (no result: ERp5 inh)
CC(C)CC#Cc1ccc2c(c1)O[C@H](CN(C)C(=O)Nc1ccccc1)[C@H](C)CN([C@@H](C)CO)S2(=O)=O	none (no result: PDI turbidity)
CC(=O)Nc1ccc(NC(=O)c2nc(S(=O)(=O)Cc3cccc(C)c3)ncc2Cl)cc1	none
C[C@@H]1CN([C@H](C)CO)C(=O)c2cc(C#CCN(C)C)cnc2O[C@@H]1CN(C)Cc1cccc(F)c1	none (no result: ERp5 inh, PDI turbidity)
NC(=O)CC(NC(=O)c1ccc(Br)cc1)c1ccc(N2CCC(Cc3ccccc3)CC2)c([N+](=O)[O-])c1 (stereo not given)	none (no result: INS-1E GSIS act)
C/C=C/c1ccc([C@H]2[C@@H](CNC(=O)CC)N(C(=O)COC)[C@H]2CO)cc1	none (no result: Env fusion inh, PDI turbidity)
CCCCOc1ccc(C2=NNC(=O)CC2)cc1	INS-1E GSIS act 45
CCCCc1ccc(NC(=S)NCCc2ccc(F)cc2)cc1	INS-1E GSIS act 46.3
